Results: article PMC3940414 (Journal of Medicinal Chemistry, 2014)
Entries after “also recorded” stand apart in the source; their conditions may differ. Where two headings read alike, the source gives them in different places.

What was measured:
[1] = tested on: common P450 metabolism enzymes; conditions: background statement, ref not given; cited from earlier work
cannabinoid CB1 receptor = conditions: background statement, ref not given; cited from earlier work
analgesia = conditions: cited from earlier work
rFAAH [2] = target: T1, rFAAH (Rattus norvegicus, UniProt P97612); assay: Lineweaver–Burk kinetic analysis; type: biochemical; conditions: after 3 h preincubation with the enzyme
T1 sequence (P97612 30-579 limits assumed): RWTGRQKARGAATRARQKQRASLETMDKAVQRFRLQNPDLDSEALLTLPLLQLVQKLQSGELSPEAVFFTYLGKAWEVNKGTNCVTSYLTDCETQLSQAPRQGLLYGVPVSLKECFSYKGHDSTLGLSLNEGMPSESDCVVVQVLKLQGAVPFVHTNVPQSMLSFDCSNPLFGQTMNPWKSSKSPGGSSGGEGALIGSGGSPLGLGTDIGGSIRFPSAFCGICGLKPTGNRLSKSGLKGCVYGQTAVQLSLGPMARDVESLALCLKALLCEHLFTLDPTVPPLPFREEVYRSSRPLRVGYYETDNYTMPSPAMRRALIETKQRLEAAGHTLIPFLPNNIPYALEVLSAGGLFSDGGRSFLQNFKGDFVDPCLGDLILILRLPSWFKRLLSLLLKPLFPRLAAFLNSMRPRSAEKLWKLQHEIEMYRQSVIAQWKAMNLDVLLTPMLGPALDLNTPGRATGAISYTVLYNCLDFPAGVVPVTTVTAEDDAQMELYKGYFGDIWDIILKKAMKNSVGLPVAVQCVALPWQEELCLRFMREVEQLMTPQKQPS

[3] = tested on: lipid amides in the brain; conditions: mice, i.p.; cited from earlier work
[4] = target: T2, purified recombinant rat FAAH (Rattus norvegicus, UniProt P97612); assay: Reversibility of FAAH inhibition by dialysis dilution; type: biochemical; conditions: 3 h preincubation 22 °C, then dialysis 4 °C, 18 h, 370-fold, pH 9
T2 sequence (P97612 30-579 limits assumed): T1 sequence (P97612 30-579 limits assumed)
Procedure, shortened: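 Purified recombinant rat FAAH (E. coli-expressed) in pH 9.0 Tris/EDTA/glycerol/Triton X-100/Hepes buffer, preincubated 3 h at 22 °C with test compound (final 80, 100 or 150 nM) or DMSO. Triplicate pre-dialysis activity assay, then dialysis (10 000 MW cutoff) against PBS, 4 °C, 18 h, stirred. Post-dialysis activity assayed in triplicate and expressed as % of DMSO control.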

cannabinoid CB2 receptor = conditions: background statement, ref not given; cited from earlier work
[5] = tested on: human ether-a-go-go related gene product (hERG); conditions: background statement, ref not given; cited from earlier work
[6] = tested on: vanilloid (TRP) receptors; conditions: background statement, ref not given; cited from earlier work
rFAAH [7] = target: T1, rFAAH; type: biochemical
[8] = Recovery of thioesters from assay buffer and enzymatic assays; type: physicochemical; conditions: for recovery from the assay buffer: 6 h
neuropathic pain = conditions: cited from earlier work
[9] = tested on: endogenous brain levels of FAAH substrates (AEA, OEA, PEA); assay: Brain lipid levels after i.p. inhibitor administration; type: in vivo; conditions: mice, 3 h post i.p. 30 mg/kg, relative to reversible inhibitor 2
[10] = enzyme–inhibitor preincubation 0–6 h

SMILES	mode of inhibition (Lineweaver–Burk) (rFAAH [2])	recovery of enzyme activity after dialysis dilution [4]	time-dependent change of inhibition potency (in words) (rFAAH [7]; [10])	increase of brain anandamide levels over that of 2 [9]	other results
O=C(CCCCCCc1ccccc1)c1ncc(-c2ccccn2)o1 [compound 2]	reversible, competitive	restored full enzyme activity; also recorded: nearly full recovery of enzyme activity	does not display time-dependent inhibition	–	inhibition of common P450 metabolism enzymes [1]: does not significantly inhibit; binding to CB1 receptor (cannabinoid CB1 receptor): does not bind; analgesic effect (analgesia): induces analgesia; duration of elevation of brain lipid amides [3]: 2 to 3 h; binding to CB2 receptor (cannabinoid CB2 receptor): does not bind; inhibition of hERG [5]: does not significantly inhibit; binding to vanilloid (TRP) receptors [6]: does not bind
COC(=O)c1ccc(-c2cnc(C(=O)CCCCCCc3ccccc3)o2)nc1 [compound 3]	reversible, competitive	–	–	–	–
CSC(=O)c1ccc(-c2cnc(C(=O)CCCCCCc3ccccc3)o2)nc1 [compound 5]	reversible, competitive	–	–	–	time-dependent change of inhibition potency (in words) (rFAAH [7]): did not exhibit this time-dependent increase; recovery from the assay buffer [8]: recovered unchanged; recovery from enzymatic assays ([8]; enzymatic assays): recovered unchanged
N#Cc1ccc(-c2cnc(C(=O)CCCCCCc3ccccc3)o2)nc1 [compound 7]	–	–	–	–	time-dependent change of inhibition potency (in words) (rFAAH [7]): did not display time-dependent increases in potency
COC(=N)c1ccc(-c2cnc(C(=O)CCCCCCc3ccccc3)o2)nc1 [compound 8]	–	–	–	–	time-dependent change of inhibition potency (in words) (rFAAH [7]): did not display time-dependent increases in potency
O=C(CCCCCCc1ccccc1)c1ncc(-c2ccc(CBr)cn2)o1 [compound 11]	noncompetitive	failing to restore FAAH activity; also recorded: little or no recovery of enzyme activity	most pronounced time-dependent increase in potency	approximately 2 fold	activity in a mouse model of neuropathic pain (neuropathic pain): long acting in vivo activity; duration of elevation of brain lipid amides [3]: > 6 h; time of peak brain lipid amide levels [3]: 1.5 to 3 h
O=C(CCCCCCc1ccccc1)c1ncc(-c2ccc(CCl)cn2)o1 [compound 12]	–	–	insensitive to preincubation	–	–
N#CCc1ccc(-c2cnc(C(=O)CCCCCCc3ccccc3)o2)nc1 [compound 14]	noncompetitive	failing to restore FAAH activity; also recorded: little or no recovery of enzyme activity	did exhibit increases in potency	approximately 2 fold	activity in a mouse model of neuropathic pain (neuropathic pain): long acting in vivo activity; duration of elevation of brain lipid amides [3]: > 6 h; time of peak brain lipid amide levels [3]: 1.5 to 3 h
CSC(=O)Cc1ccc(-c2cnc(C(=O)CCCCCCc3ccccc3)o2)nc1 [compound 16]	reversible, competitive	–	–	–	time-dependent change of inhibition potency (in words) (rFAAH [7]): did not exhibit this time-dependent increase
COC(=N)Cc1ccc(-c2cnc(C(=O)CCCCCCc3ccccc3)o2)nc1 [compound 17]	noncompetitive	do not appear to be even slowly reversible	did exhibit increases in potency	–	–
CCOC(=O)/C=C/c1ccc(-c2cnc(C(=O)CCCCCCc3ccccc3)o2)nc1 [compound 18]	mixed kinetics	did not restore enzyme activity	–	–	–
N#C/C=C/c1ccc(-c2cnc(C(=O)CCCCCCc3ccccc3)o2)nc1 [compound 19]	mixed kinetics	did not restore enzyme activity	–	–	–
CCOS(=O)(=O)/C=C/c1ccc(-c2cnc(C(=O)CCCCCCc3ccccc3)o2)nc1 [compound 20]	noncompetitive	–	–	approximately 2 fold	–
CS(=O)(=O)/C=C/c1ccc(-c2cnc(C(=O)CCCCCCc3ccccc3)o2)nc1 [compound 21]	noncompetitive	–	–	approximately 2 fold	–
C[S+]([O-])/C=C/c1ccc(-c2cnc(C(=O)CCCCCCc3ccccc3)o2)nc1 (stereo not shown) [compound 22]	noncompetitive	–	–	approximately 2 fold	–
CSC(=O)CCCCc1cnc(C(=O)CCCCCCc2ccccc2)o1 [compound 25]	reversible, competitive	–	–	–	recovery from the assay buffer [8]: recovered unchanged
